EWS-Fli block – inhibitors of EWS/Fli oncoprotein transcriptional activity | A673 NR0B1-luciferase reporter, viability-normalised | inhibition, % at 12.6 µM | 0.67% of 350,000 active;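 active = mean inhibition of at least 50% after viability correction, with every replicate also passing that limit; inconclusive = mean reaches 50% but only one of two replicates passes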;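 note: firefly luciferase signal divided by Alamar Blue viability fluorescence both relative to DMSO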
PAX8 reporter – lowers PAX8-driven luciferase in RMG-I cells. 1.2% of 360,000 active. inhibition, % at 12.6 µM. AID 652154. RMG-I TPO-luciferase reporter, SteadyGlo, 24 h;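 active = mean replicate inhibition at least 60% with every replicate also reaching 60%; inconclusive = only one of the two criteria is met; inactive = mean below 60% and not all replicates reaching 60%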;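 note: luciferase light reporting Pax8 driven TPO promoter activity; plate controls were median of neutral control wells for no effect and mitoxantrone controls for full effect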
INS-1E GSIS act – primary screen for activators of insulin secretion dependent on glucose, INS-1E cells, GLuc reporter luminescence; INS-1E GLuc reporter insulin secretion, 2-3 h; activation, % at 16.6 µM; 0.61% of 370,000 active;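 active = lowest replicate activation of at least 40%, so every replicate reaches that level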;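 note: 0% = median of neutral control wells and 100% = median of IBMX positive control wells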
XiGFP reactiv – X-chromosome reactivation activator | XiGFP mouse fibroblasts, % GFP-positive cells imaging, 3 d; cells co-treated with 5-aza-dC sensitizer; scaled so ellipticine positive control = 100% | activation, % at 7.58 µM | 0.055% of 360,000 active | AID 743238;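 active = mean normalized replicate activation at least 10% and every replicate at or above 10%; inconclusive = only one of the two criteria met; inactive = mean below 10% and not all replicates reach 10%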;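 note: 0% = median of on-plate neutral control wells and 100% = ellipticine 6 µM median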
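Assay system: SV40-immortalized XiGFP fibroblast cells, line 68-5-11; buffer or medium: DMEM plus 5-aza-dC sensitizer; compound: one concentration, pinned; timing: compounds 3 days, fix/stain 15 min at room temperature; benchmarks: positive control ellipticine, 6 µM final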
PGC1a acetyl inh – modulators of PGC1a acetylation. U2OS PGC1a acetylation, AlphaScreen anti-acetyl-lysine; with virally co-expressed GCN5 acetyltransferase. inhibition, % at 15.6 µM. 0.17% of 350,000 active;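 active = every replicate shows inhibition of at least 40%; inconclusive = mean inhibition at least 40% but some replicate below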;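 note: 0% = neutral control wells and 100% = positive control wells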
MLL AF4-AF9 inh – blocks AF4 peptide binding to human AF9; P42568; AlphaScreen, biotin-AF4 peptide binding to FLAG-AF9; inhibition, % at 10 µM; 0.47% of 350,000 active; AID 651704;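 active = every replicate reaching a set inhibition limit, whatever the replicate mean, cut at about 25% in these data; inconclusive = mean inhibition reaches that limit but some replicates miss it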;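 note: 0% = plate neutral control median and 100% = total signal loss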
Target sequence (P42568 whole entry, looked up): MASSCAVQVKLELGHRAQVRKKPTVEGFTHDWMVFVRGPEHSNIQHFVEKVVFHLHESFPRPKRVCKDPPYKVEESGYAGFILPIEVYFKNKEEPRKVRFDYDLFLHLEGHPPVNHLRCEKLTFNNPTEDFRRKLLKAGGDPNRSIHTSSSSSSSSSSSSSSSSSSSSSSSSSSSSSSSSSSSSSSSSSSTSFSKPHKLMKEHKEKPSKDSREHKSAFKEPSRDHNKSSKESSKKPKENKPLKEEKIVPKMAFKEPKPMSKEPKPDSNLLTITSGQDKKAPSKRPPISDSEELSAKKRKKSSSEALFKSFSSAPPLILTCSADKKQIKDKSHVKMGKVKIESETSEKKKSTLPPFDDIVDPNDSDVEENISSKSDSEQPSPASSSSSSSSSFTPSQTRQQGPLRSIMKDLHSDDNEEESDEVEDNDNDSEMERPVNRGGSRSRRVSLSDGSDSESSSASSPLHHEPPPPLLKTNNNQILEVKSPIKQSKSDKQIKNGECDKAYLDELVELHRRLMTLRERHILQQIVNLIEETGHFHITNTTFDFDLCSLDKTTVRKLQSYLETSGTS
Active calls of the source: *; ? = inconclusive; · = not tested or not shown; ! = a repeat was not active. Only some compounds are listed: those with a hit (about 2.1% of all), similar ones and a draw of the others.

SMILES | EWS-Fli block | PAX8 reporter | INS-1E GSIS act | XiGFP reactiv | PGC1a acetyl inh | MLL AF4-AF9 inh
COc1ccc(N/C=C\C(=O)c2ccc(Br)cc2)cc1OC | · | -87 | 131* | 0 | · | ·
O=C1NC(Cc2ccccc2)c2nc3cc(F)ccc3c(=O)n2-c2cc3ccccc3cc21 (centres undefined) | 34 | 62* | 12 | 0 | 1 | 0
CCCN(C)C[C@@H]1Oc2cc(C#Cc3ccncc3)ccc2S(=O)(=O)N([C@H](C)CO)C[C@@H]1C | 66* | · | -1 | 0 | -1 | -1
COc1ccc2c3c(n(C)c2c1)[C@@H](CO)NCC31CCN(Cc2ccccc2Cl)CC1 | -7 | · | -1 | 0 | 2 | 2
CCCC(=O)N1CCN(c2ccc(NC(=O)c3ccc([N+](=O)[O-])o3)cc2Cl)CC1 | 71* | 104* | -2 | 0 | 27 | 7
C[C@@H]1CCCCO[C@@H](CN(C)Cc2ccc(Cl)c(Cl)c2)[C@@H](C)CN([C@H](C)CO)C(=O)c2cc(NS(=O)(=O)c3ccccc3)ccc2O1 | -12 | -2 | 11 | -1 | 12 | -1
Cn1c(=O)n(Cc2ccccc2Br)c2ccccc21 | 3 | -20 | 50* | 0 | -7 | -1
CNC[C@@H]1Oc2ncc(C#Cc3ccc(F)cc3)cc2C(=O)N([C@H](C)CO)C[C@@H]1C | -13 | · | -7 | 0 | -5 | 6
Nc1ccc(N2CCN(c3ccc(Cl)c(Cl)c3)CC2)cc1 | -24 | -3 | · | 0 | · | 27*
O=c1cc(CCc2ccccc2)[nH]c(=O)[nH]1 | 0 | -11 | 9 | 0 | · | 3
CC(=O)Nc1cccc(C(=O)/C=C/c2ccc(C)cc2)c1 | 12 | 75* | · | 0 | · | -10
COc1cccc(/C=C/C(=O)NCCc2ccc3c(c2)OCCO3)c1 | 57* | 6 | · | 5 | · | -6
O=C1CCC[C@@H]2C[C@@]3(C[C@@H]4CCN1[C@H]24)Nc1cc(Cl)ccc1NC3=NC1CCCCC1 | 11 | 25 | · | 0 | 6 | 6
C[C@@H]1CCCCO[C@H](CN(C)CC2CCCCC2)[C@H](C)CN([C@@H](C)CO)C(=O)c2cc(NC(=O)Nc3ccc(C(F)(F)F)cc3)ccc2O1 | 81* | -11 | 10 | 0 | 0 | -3
COc1ccc(-c2ccc3c(N)c(C(=O)c4ccc(OC)c(OC)c4)sc3n2)cc1 | · | · | 172* | · | -12 | ·
COc1cccc(C#Cc2ccc([C@@H]3[C@@H](CO)N(C(=O)C4CCCC4)[C@H]3C#N)cc2)c1 | 32 | · | 6 | 0 | · | -3
Cc1cc([N+](=O)[O-])ccc1NC(=O)c1ccco1 | 4 | -7 | 10 | 0 | -4 | -4
CC1=NN(c2ccccc2)C(=O)C1C=Nc1ccc(N(C)C)cc1 (centres undefined) | -10 | -26 | -2 | 0 | 3 | 31*
CCC(=O)N(C)C[C@@H]1Oc2cc(C#CCC3CCCC3)ccc2S(=O)(=O)N([C@H](C)CO)C[C@@H]1C | -3 | -12 | -20 | 0 | -2 | -1
COC(=O)c1cc(=O)n(C2CC2)c(=NC2CC2)s1 | · | · | 76* | · | -1 | ·
C[C@H](CO)N1C[C@H](C)[C@@H](CN(C)C(=O)C2CC2)Oc2ncc(C3=CCCC3)cc2C1=O | -3 | · | 7 | -1 | -26 | ·
C[C@@H]1CN([C@@H](C)CO)C(=O)c2cc(NC(=O)Nc3ccccc3)ccc2O[C@@H](C)CCCCO[C@H]1CN(C)Cc1ccc(C(F)(F)F)cc1 | 12 | 72* | 35 | 0 | -3 | ·
C[C@H](CO)N1C[C@H](C)[C@H](CN(C)Cc2ccc(C(F)(F)F)cc2)OCCCC[C@H](C)Oc2ccc(NC(=O)CCCN(C)C)cc2C1=O | 68* | 28 | 17 | 0 | -21 | 14
COc1ccc(/C(C)=N/Nc2ccc(C(=O)O)cc2)cc1OC | · | · | 63* | · | · | ·
CCCCN(CC)CCNC(=O)c1cc2c(-c3ccc(Cl)cc3)nn(C)c2s1 | 22 | 18 | 67* | 0 | -11 | 11
SMILES | EWS-Fli block | PAX8 reporter | INS-1E GSIS act | XiGFP reactiv | PGC1a acetyl inh | MLL AF4-AF9 inh
C[C@@H]1CN([C@@H](C)CO)C(=O)Cc2cc(NC(=O)Nc3ccc(C(F)(F)F)cc3)ccc2O[C@H]1CN(C)Cc1ccc(Cl)c(Cl)c1 | 67* | 104* | -2 | -1 | -6 | 3
CN1[C@@H]2Cn3c(ccc(-c4ccc(F)cc4)c3=O)[C@H]1[C@@H](C(=O)NC1CCCCC1)[C@@H]2CO | -7 | · | -6 | 0 | · | -1
Oc1ccc(NC(=S)Nc2ccc(F)cc2)cc1 | 3 | 21 | · | 0 | -3 | -1
Cc1ccc(S(=O)(=O)Nc2nc3ccccc3nc2N2CCN(c3ccccc3F)CC2)cc1 | · | · | · | · | 0 | ·
O=C(O)COc1ccc(C(=O)Cc2ccc3c(c2)OCCCO3)c(O)c1 | 8 | · | 4 | · | · | 0
CCCNC(=O)N1C[C@@H](C)[C@@H](OC)CN(C)C(=O)c2cc(NC(C)=O)ccc2OC[C@H]1C | -2 | · | 1 | 0 | 3 | 0
Cc1cccc(C2N=C(N)Nc3nc4ccccc4n32)c1 (centres undefined) | 2 | -18 | 56* | 0 | · | 1
COc1ccc(N2CC(C(=O)N3CCc4ccccc43)CC2=O)cc1 (centres undefined) | · | 25 | 66* | 0 | · | -2
CCOC(=O)C1(N(CC)CC)Sc2cc(C)ccc2NC1=O (centres undefined) | · | 34 | · | · | -84 | ·
O=C1N[C@H](Cc2ccccc2)COCc2cn(nn2)CC[C@H]1Cc1ccccc1 | 0 | -5 | -8 | 0 | · | 0
C[C@@H]1CN([C@@H](C)CO)C(=O)c2cccc(NC(=O)C3CCCCC3)c2O[C@H]1CN(C)CC1CCCCC1 | 3 | -19 | 8 | 0 | 6 | 3
COc1ccc(CCNC(=O)C(C)Sc2ccc(C)cc2)cc1OC (centres undefined) | · | -2 | 53* | 0 | · | ·
Nc1nc2cc3c(cc2cc1C(=O)NCCc1c[nH]c2ccccc12)OCO3 | 59* | 30 | -10 | 0 | · | ·
COc1ccc(C2SCC(=O)N2CCc2ccc(OC)c(OC)c2)cc1 (centres undefined) | 54* | 21 | 2 | 0 | · | 1
Cc1cc(C)n(C(=O)c2ccc([N+](=O)[O-])cc2N)n1 | 3 | -29 | -4 | 0 | 44* | 0
CN(C)CCCN(C(=O)c1ccc2c(c1)CCCC2)c1nc2ccc(Cl)cc2s1 | · | 4 | 102 | 0 | · | 27*
O=C(C1CCC1)N1CC[C@@H]2[C@H](CO)Nc3ccc(Br)cc3[C@@H]21 | 1 | · | 4 | 0 | 7 | -2
COc1ccc(-c2nnn(CC(=O)NCc3ccccc3)n2)cc1OC | · | · | · | · | -7 | ·
